Legend:
[1] = biological target: T1, Human recombinant catalytic domain of PERK (Homo sapiens, UniProt Q9NZJ5); details: published PERK inhibitor; cited from earlier work
T1 sequence (Q9NZJ5 536-1116): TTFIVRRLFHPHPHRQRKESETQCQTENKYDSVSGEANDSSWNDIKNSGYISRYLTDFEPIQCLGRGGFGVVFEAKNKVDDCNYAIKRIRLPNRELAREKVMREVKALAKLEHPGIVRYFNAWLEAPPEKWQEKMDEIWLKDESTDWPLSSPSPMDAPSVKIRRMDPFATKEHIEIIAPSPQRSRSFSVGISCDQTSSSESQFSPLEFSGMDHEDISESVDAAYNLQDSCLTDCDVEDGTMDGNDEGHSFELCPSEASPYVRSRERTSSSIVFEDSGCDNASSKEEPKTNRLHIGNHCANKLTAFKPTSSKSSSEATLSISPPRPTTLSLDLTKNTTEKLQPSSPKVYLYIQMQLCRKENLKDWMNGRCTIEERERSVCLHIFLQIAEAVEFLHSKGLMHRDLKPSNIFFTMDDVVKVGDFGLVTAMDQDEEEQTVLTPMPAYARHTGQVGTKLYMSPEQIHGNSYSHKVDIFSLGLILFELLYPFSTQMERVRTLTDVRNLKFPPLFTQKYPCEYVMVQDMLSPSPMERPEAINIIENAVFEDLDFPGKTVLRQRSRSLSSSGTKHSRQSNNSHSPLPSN

[2] = biological target: T1, Human recombinant catalytic domain of PERK; assay: Radiometric PERK kinase assay; format: biochemical; details: method of replots
Procedure, shortened: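 Radiometric filter assay using GST-tagged human PERK catalytic domain (aa 536–1116) at 8 nM and full-length Flag-tagged eIF2α. Buffer was 20 mM HEPES pH 7.2, 10 mM MgCl₂, 150 mM NaCl, 0.01% Tween 20, with [γ-³³P]ATP, at room temperature. Initial velocity versus ATP was measured at fixed 10 µM eIF2α across several test compound concentrations. Reactions were stopped with 75 mM phosphoric acid, filter-captured, washed and scintillation-counted; no-PERK background; analysed by replots.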

PERK = assay: Thapsigargin-induced eIF2α phosphorylation in MEFs; format: cell-based, mouse; details: wild-type MEFs, pretreated at 50 µM for 1 or 24 h, then thapsigargin 500 nM 1 h
Procedure, shortened: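 Wild-type mouse embryonic fibroblasts were grown in high-glucose DMEM with 4 mM L-glutamine, 10% FBS, penicillin/streptomycin and β-mercaptoethanol. Cells were pretreated with test compound at 50 µM for 1 or 24 h, then with 500 nM thapsigargin for 1 h; PERK⁻/⁻ MEFs served as control.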

mechanism of inhibition with respect to ATP ([2]; ATP variable, fixed eIF2α)	mechanism of inhibition with respect to eIF2α ([2]; eIF2α variable, fixed ATP)	Compound	mechanism of action on PERK [1]	stress-dependent eIF2α phosphorylation (PERK)
–	–	Cn1cc(-c2ccc3c(c2)CCN3C(=O)Cc2cccc(C(F)(F)F)c2)c2c(N)ncnc21 [GSK2606414, 7-Methyl-5-(1-{[3-(trifluoromethyl)phenyl]acetyl}-2,3-di-hydro-1H–indol-5-yl)-7H–p yrrolo[2,3-d]pyrimidin-4-amine]	ATP competitive	–
noncompetitive	noncom-petitive	O=c1ccc2nccc3c4ccccc4n1c23 [LDN-0022506, canthin-6-one]	–	inhibited
